# Source: ChEMBL document CHEMBL1158578, “Phloroglucinols from the argentine ferns Elaphoglossum gayanum and E. piloselloides” (2010)
# Legend:
# Type in all cases: functional
# Biomphalaria peregrina [1] = assay: Molluscicidal activity against Biomphalaria peregrina assessed as mortality at 2.5 ppm after 24 hrs
# Procedure, shortened: (§1)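 Snails (Biomphalaria peregrina) exposed for 24 h to test samples at 50, 20, 10, 5 and 2.5 ppm, with 21 snails per concentration. Mortality was recorded as a percentage. LD50 and LD90 were calculated from the mortality data by probit analysis. CuSO4 at 10 ppm served as the positive control, alongside an untreated control.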
# Biomphalaria peregrina [2] = assay: Molluscicidal activity against Biomphalaria peregrina assessed as mortality at 5 ppm after 24 hrs; procedure, shortened: as §1
# Biomphalaria peregrina [3] = assay: Molluscicidal activity against Biomphalaria peregrina after 24 hrs; procedure, shortened: as §1
# Biomphalaria peregrina [4] = assay: Molluscicidal activity against Biomphalaria peregrina assessed as mortality at 10 ppm after 24 hrs; procedure, shortened: as §1
smiles,measurement,setting,value
CCCC(=O)C1=C(O)C(C)(CC=C(C)C)C(O)=C(Cc2c(O)c(O)cc(OC)c2C(=O)CCC)C1=O (stereo not given) [ELAPHOPILOSIN D],Activity,Biomphalaria peregrina [1],10%
same,Activity,Biomphalaria peregrina [2],24%
same,LD90,Biomphalaria peregrina [3],22.8 µM
same,LC50,"Biomphalaria peregrina [3]; Biomphalaria peregrina, 24 h, read-out: LD50 (the source's name)",14.4 µM
same,Activity,Biomphalaria peregrina [4],81%
